In brackets after ≈: the same amount, converted by molar mass. Activity calls are given as the source filed them. The calls are words filed in the database; no cut-off is given here.
Columns and labels:
[1] = tested on: Staphylococcus epidermidis; experiment: Antibacterial activity against methicillin-sensitive Staphylococcus epidermidis strains 15 1 to 4 assessed as reduction in bacterial growth incubated for 18 to 20 hrs by CLSI based microdilution method; assay type: functional; details: time 18-20 hrs
In short: (§1)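 Broth microdilution per CLSI. Compounds dissolved in DMSO (levofloxacin and meropenem in water) as 64 μg/mL stock, then serial twofold dilutions in broth giving 64 to 0.008 μg/mL. […] Clinical isolates tested as several strains per group; racemic GP-1 served as positive control; values given as MIC ranges.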

Escherichia coli [2] = experiment: Antibacterial activity against ESBL-producing Escherichia coli ATCC 35218 strains 15 1 to 3 assessed as reduction in bacterial growth incubated for 18 to 20 hrs by CLSI based microdilution method; assay type: functional; details: time 18-20 hrs
In short: (§2)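 CLSI broth microdilution. Compounds in DMSO (levofloxacin and meropenem in water), serial twofold dilutions in broth, 64 to 0.008 μg/mL. […] Results reported as MIC ranges across strains.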

Escherichia coli [3] = experiment: Antibacterial activity against multidrug resistant wild type Escherichia coli ATCC BAA-2340 assessed as reduction in bacterial growth incubated for 18 to 20 hrs by CLSI based microdilution method; assay type: functional; details: time 18-20 hrs; in short: as §1
Escherichia coli [4] = experiment: Antibacterial activity against Escherichia coli ATCC 35218 strains 15 1 to 3 assessed as reduction in bacterial growth incubated for 18 to 20 hrs by CLSI based microdilution method; assay type: functional; details: time 18-20 hrs; in short: as §2
Acinetobacter baumannii [5] = experiment: Antibacterial activity against wild type Acinetobacter baumannii NCTC 13304 assessed as reduction in bacterial growth incubated for 18 to 20 hrs by CLSI based microdilution method; assay type: functional; details: time 18-20 hrs; in short: as §1
Acinetobacter baumannii [6] = experiment: Antibacterial activity agains OXA23-producing multidrug resistant Acinetobacter baumannii assessed as reduction in bacterial growth incubated for 18 to 20 hrs by CLSI based microdilution method; assay type: functional; details: time 18-20 hrs; in short: as §1
Klebsiella pneumoniae [7] = experiment: Antibacterial activity agains wild type Klebsiella pneumoniae ATCC BAA-1705 assessed as reduction in bacterial growth incubated for 18 to 20 hrs by CLSI based microdilution method; assay type: functional; details: time 18-20 hrs; in short: as §2
[8] = molecular target: hERG (KCNH2) potassium channel (Homo sapiens, UniProt Q12809); experiment: Inhibition of hERG potassium channel assessed as maximum inhibition rate at 40 uM at -80 mV holding potential incubated for 120 seconds by whole cell-automated voltage clamp analysis assay relative to control; assay type: toxicity; details: time 120 sec
Sequence of hERG (KCNH2) potassium channel (Q12809 whole entry): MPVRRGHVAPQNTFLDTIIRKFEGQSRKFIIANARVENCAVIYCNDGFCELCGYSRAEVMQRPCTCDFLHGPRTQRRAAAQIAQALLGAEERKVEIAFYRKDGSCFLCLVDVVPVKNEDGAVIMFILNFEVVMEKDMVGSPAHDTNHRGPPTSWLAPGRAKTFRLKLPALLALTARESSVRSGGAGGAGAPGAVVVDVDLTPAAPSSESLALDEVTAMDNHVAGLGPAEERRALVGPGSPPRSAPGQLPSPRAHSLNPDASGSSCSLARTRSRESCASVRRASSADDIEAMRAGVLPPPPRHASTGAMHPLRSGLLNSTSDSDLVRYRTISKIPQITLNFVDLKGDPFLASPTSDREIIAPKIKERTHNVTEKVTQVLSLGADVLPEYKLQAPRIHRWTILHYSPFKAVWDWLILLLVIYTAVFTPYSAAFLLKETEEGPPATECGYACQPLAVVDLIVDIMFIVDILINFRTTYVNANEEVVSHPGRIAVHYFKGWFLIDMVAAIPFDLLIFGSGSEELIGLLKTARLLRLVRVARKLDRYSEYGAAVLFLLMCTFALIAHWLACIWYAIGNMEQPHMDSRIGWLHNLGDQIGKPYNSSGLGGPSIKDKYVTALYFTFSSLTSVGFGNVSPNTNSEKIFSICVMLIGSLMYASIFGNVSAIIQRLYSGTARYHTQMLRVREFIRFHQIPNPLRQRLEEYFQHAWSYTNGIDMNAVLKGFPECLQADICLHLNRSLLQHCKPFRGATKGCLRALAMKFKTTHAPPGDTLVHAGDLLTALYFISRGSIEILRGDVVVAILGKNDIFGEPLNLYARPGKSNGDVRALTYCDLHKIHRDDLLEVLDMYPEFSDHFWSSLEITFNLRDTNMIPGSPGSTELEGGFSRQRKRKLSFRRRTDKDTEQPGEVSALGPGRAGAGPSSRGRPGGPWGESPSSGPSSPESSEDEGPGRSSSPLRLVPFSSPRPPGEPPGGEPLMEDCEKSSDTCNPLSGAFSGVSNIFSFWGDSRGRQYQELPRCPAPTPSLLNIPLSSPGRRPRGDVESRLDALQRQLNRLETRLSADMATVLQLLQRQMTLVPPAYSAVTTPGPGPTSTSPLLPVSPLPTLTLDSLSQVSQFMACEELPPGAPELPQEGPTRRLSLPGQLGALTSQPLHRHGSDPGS
In short: (§3)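 Automated whole-cell patch clamp, holding potential −80 mV. Voltage protocol applied every 20 s. Baseline set with external solution containing 0.1% DMSO and stabilised 3 min. Compound applied until steady state, at least 3 min, then washout. Maximum tested concentration 40 μM, or 3 μM for cisapride as positive control.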

Pseudomonas aeruginosa [9] = experiment: Antibacterial activity against wild type Pseudomonas aeruginosa ATCC 27853 assessed as reduction in bacterial growth incubated for 18 to 20 hrs by CLSI based microdilution method; assay type: functional; details: time 18-20 hrs; in short: as §2
[10] = molecular target: Voltage-gated inwardly rectifying potassium channel KCNH2 (Homo sapiens, UniProt Q12809); experiment: Inhibition of hERG potassium channel assessed as […] at -80 mV holding potential incubated for 120 seconds by whole cell-automated voltage clamp analysis assay; assay type: toxicity; in short: as §3
Sequence of Voltage-gated inwardly rectifying potassium channel KCNH2 (Q12809 whole entry): as above

[11] = Cytotoxicity against human HEK293 cells assessed as cell viability measured for 48 hrs by CCK-8 assay; assay type: toxicity, cell-based
In short: (§4)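 Cells seeded at 1 × 10⁴ per well and grown for 48 h. Then exposed to test articles at 1–200 μM for another 48 h (n = 6). Viability by CCK-8 added for 2 h, absorbance read at 450 nm. CC50 calculated and reported as the mean.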

Pseudomonas aeruginosa [12] = experiment: Antibacterial activity against multidrug resistant Pseudomonas aeruginosa strains 15 1 to 3 assessed as reduction in bacterial growth incubated for 18 to 20 hrs by CLSI based microdilution method; assay type: functional; details: time 18-20 hrs; in short: as §1
Klebsiella pneumoniae [13] = experiment: Antibacterial activity against KPC2-producing multidrug resistant Klebsiella pneumoniae assessed as reduction in bacterial growth incubated for 18 to 20 hrs by CLSI based microdilution method; assay type: functional; details: time 18-20 hrs; in short: as §1
Escherichia coli [14] = experiment: Antibacterial activity against multidrug resistant wild type Escherichia coli NCTC 13353 assessed as reduction in bacterial growth incubated for 18 to 20 hrs by CLSI based microdilution method; assay type: functional; details: time 18-20 hrs; in short: as §1
Staphylococcus aureus [15] = experiment: Antibacterial activity against methicillin-resistant Staphylococcus aureus strains 15 1 to 4 assessed as reduction in bacterial growth incubated for 18 to 20 hrs by CLSI based microdilution method; assay type: functional; details: time 18-20 hrs; in short: as §1
Staphylococcus aureus [16] = experiment: Antibacterial activity against methicillin-sensitive Staphylococcus aureus strains 15 1 to 4 assessed as reduction in bacterial growth incubated for 18 to 20 hrs by CLSI based microdilution method; assay type: functional; details: time 18-20 hrs; in short: as §1
Escherichia coli [17] = experiment: Antibacterial activity against ESBL-producing multidrug resistant Escherichia coli assessed as reduction in bacterial growth incubated for 18 to 20 hrs by CLSI based microdilution method; assay type: functional; details: time 18-20 hrs; in short: as §1
Pseudomonas aeruginosa [18] = experiment: Antibacterial activity against IMP4-producing multidrug resistant Pseudomonas aeruginosa assessed as reduction in bacterial growth incubated for 18 to 20 hrs by CLSI based microdilution method; assay type: functional; details: time 18-20 hrs; in short: as §1
[19] = Cytotoxicity against human L02 cells assessed as cell viability measured for 48 hrs by CCK-8 assay; assay type: toxicity, cell-based; in short: as §4
Klebsiella pneumoniae [20] = experiment: Antibacterial activity agains wild type Klebsiella pneumoniae ATCC BAA-2470 assessed as reduction in bacterial growth incubated for 18 to 20 hrs by CLSI based microdilution method; assay type: functional; details: time 18-20 hrs; in short: as §1
[21] = Metabolic stability in human liver microsome assessed as elimination half life at 0.1 uM in presence of NADPH incubated upto 60 mins by LC-MS/MS analysis; assay type: ADME; details: liver microsomes, read-out: beta t1/2
In short: (§5)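 Compound at 0.1 μM final, in 0.01% DMSO with 0.005% BSA. Incubated with rat or human liver microsomes at 0.33 mg/mL in 0.1 M Tris-HCl, pH 7.4, with 5 mM MgCl₂ and 1 mM NADPH, at 37 °C. Samples at 0, 7, 17, 30 and 60 min quenched with cold methanol and analysed by LC-MS/MS. Half-life, Cl_int and MF% derived as previously described.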

[22] = Volume of distribution at the steady state in Sprague-Dawley rat at 20 mg/kg, iv measured upto 24 hrs by LC-MS/MS analysis; assay type: ADME, organism-based; details: in vivo, read-out: Vdss
In short: (§6)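 Male Sprague-Dawley rats, n = 3 per group, single intravenous dose. For 4 mg/kg: 180–280 g rats, vehicle 5% DMSO + 5% EtOH + 40% PEG300 + 50% saline, blood from the retrobulbar vein at 0.05–24 h. For 5 and 20 mg/kg: 180–300 g rats, vehicle 5% DMSO + 5% solutol + 90% saline, sampled at 0.083–24 h. Plasma quantified by LC/MS/MS. Parameters from mean plasma concentration by noncompartmental analysis; values are mean ± standard deviation.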

[23] = Clearance in Sprague-Dawley rat at 5 mg/kg, iv measured upto 24 hrs by LC-MS/MS analysis; assay type: ADME, organism-based; details: in vivo; in short: as §6
[24] = MRT in Sprague-Dawley rat at 5 mg/kg, iv measured upto 24 hrs by LC-MS/MS analysis; assay type: ADME, organism-based; details: in vivo; in short: as §6
[25] = Metabolic stability in human liver microsome assessed as metabolic bioavailability at 0.1 uM in presence of NADPH incubated upto 60 mins by LC-MS/MS analysis; assay type: ADME; details: liver microsomes; in short: as §5
Acinetobacter baumannii [26] = experiment: Bactericidal activity against OXA23-producing multidrug resistant Acinetobacter baumannii infected in dosed kunming mouse at 30 mg/kg, iv measured after 24 hrs; assay type: functional, organism-based
In short: (§7)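 Neutropenic thigh model in Kunming mice (18−22 g, half male/half female; 8 per dosed group, 13 vehicle). Cyclophosphamide given ip 4 days (150 mg/kg) and 1 day (100 mg/kg) before infection. Right posterior thigh injected im with 0.1 mL of 10⁷ cfu/mL OXA-23 MDR A. baumannii clinical isolate. Iv tail dosing at 10, 20, 30 mg/kg 2 h post-infection; levofloxacin 30 mg/kg iv; saline vehicle. Thighs homogenised in saline for cfu after 24 h.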

[27] = AUC (0 to infinity) in Sprague-Dawley rat at 20 mg/kg, iv measured upto 24 hrs by LC-MS/MS analysis; assay type: ADME, organism-based; set-up: dose 20 mg/kg, time < 24 hrs, route iv; details: in vivo; in short: as §6
[28] = Clearance in Sprague-Dawley rat at 20 mg/kg, iv measured upto 24 hrs by LC-MS/MS analysis; assay type: ADME, organism-based; details: in vivo; in short: as §6
[29] = Metabolic stability in human liver microsome assessed as intrinsic clearance at 0.1 uM in presence of NADPH incubated upto 60 mins by LC-MS/MS analysis; assay type: ADME; details: microsomes, 1 h; in short: as §5
Acinetobacter baumannii [30] = experiment: Antibacterial activity against OXA23-producing multidrug resistant Acinetobacter baumannii infected in iv dosed kunming mouse measured after 24 hrs; assay type: functional, organism-based; details: dose 10-30 mg/kg, DDE = dose-dependent effect; in short: as §7
[31] = Volume of distribution at the steady state in Sprague-Dawley rat at 5 mg/kg, iv measured upto 24 hrs by LC-MS/MS analysis; assay type: ADME, organism-based; details: in vivo, read-out: Vdss; in short: as §6
[32] = Elimination half life in Sprague-Dawley rat at 20 mg/kg, iv measured upto 24 hrs by LC-MS/MS analysis; assay type: ADME, organism-based; details: in vivo, read-out: beta t1/2 (converted); in short: as §6
[33] = AUC (0 to infinity) in Sprague-Dawley rat at 5 mg/kg, iv measured upto 24 hrs by LC-MS/MS analysis; assay type: ADME, organism-based; set-up: time < 24 hrs, dose 5 mg/kg, route iv; details: in vivo; in short: as §6
[34] = Metabolic stability in rat liver microsome assessed as metabolic bioavailability at 0.1 uM in presence of NADPH incubated upto 60 mins by LC-MS/MS analysis; assay type: ADME; details: liver microsomes; in short: as §5
[35] = Elimination half life in Sprague-Dawley rat at 5 mg/kg, iv measured upto 24 hrs by LC-MS/MS analysis; assay type: ADME, organism-based; details: in vivo, read-out: beta t1/2 (converted); in short: as §6
[36] = Metabolic stability in rat liver microsome assessed as elimination half life at 0.1 uM in presence of NADPH incubated upto 60 mins by LC-MS/MS analysis; assay type: ADME; details: liver microsomes, read-out: beta t1/2; in short: as §5
[37] = Metabolic stability in rat liver microsome assessed as intrinsic clearance at 0.1 uM in presence of NADPH incubated upto 60 mins by LC-MS/MS analysis; assay type: ADME; details: microsomes, 1 h; in short: as §5
[38] = MRT in Sprague-Dawley rat at 20 mg/kg, iv measured upto 24 hrs by LC-MS/MS analysis; assay type: ADME, organism-based; details: in vivo; in short: as §6

SMILES	MIC (Escherichia coli [3])	MIC (Acinetobacter baumannii [5])	MIC (Acinetobacter baumannii [6])	MIC (Klebsiella pneumoniae [7])	inhibition at 2 min, 40 µM [8]	MIC (Pseudomonas aeruginosa [9])	IC50 [10]	CC50 at 48 h [11]	MIC (Klebsiella pneumoniae [13])	MIC (Escherichia coli [14])	MIC (Escherichia coli [17])	MIC (Pseudomonas aeruginosa [18])	CC50 at 48 h [19]	MIC (Klebsiella pneumoniae [20])	also measured
CNc1cc(F)cc2c1[nH]c1nc(Oc3cnc(C)nc3)nc(N3CC4CCNC4C3)c12 (racemic)	0.5 mg/L (≈ 1.15 µM)	0.25 mg/L (≈ 0.575 µM)	0.5 mg/L (≈ 1.15 µM)	4 mg/L (≈ 9.21 µM)	70.5%	4 mg/L (≈ 9.21 µM)	12.3 µM	21.8 µM	2 mg/L (≈ 4.6 µM)	0.25 mg/L (≈ 0.575 µM)	0.5 mg/L (≈ 1.15 µM)	16 mg/L (≈ 36.8 µM)	24 µM	1 mg/L (≈ 2.3 µM)	MIC [1]: < 0.008 mg/L; MIC (Escherichia coli [2]): 0.25 mg/L (≈ 0.575 µM); MIC (Escherichia coli [4]): 0.06 mg/L (≈ 0.138 µM); MIC (Pseudomonas aeruginosa [12]): 0.5 mg/L (≈ 1.15 µM); MIC (Staphylococcus aureus [15]): 0.015 mg/L (≈ 0.0345 µM); MIC (Staphylococcus aureus [16]): < 0.008 mg/L
CNc1cc(F)cc2c1[nH]c1nc(Oc3cnc(C)nc3)nc(N3CC(=C(C)[C@@H](C)N)C3)c12	0.5 mg/L (≈ 1.11 µM)	0.25 mg/L (≈ 0.557 µM)	0.25 mg/L (≈ 0.557 µM)	4 mg/L (≈ 8.92 µM)	18.3%	2 mg/L (≈ 4.46 µM)	> 40 µM	19 µM	2 mg/L (≈ 4.46 µM)	0.125 mg/L (≈ 0.279 µM)	0.5 mg/L (≈ 1.11 µM)	4 mg/L (≈ 8.92 µM)	16 µM	2 mg/L (≈ 4.46 µM)	half-life at 0.1 µM [21]: 1.23 h; Vd [22]: 10.8 L/kg; clearance [23]: 4.6 L/h/kg; MRT [24]: 7.8 h; Fh at 1 h, 0.1 µM [25]: 40.8%; Activity (Acinetobacter baumannii [26]): Active; AUC(0-inf) [27]: 5.79 µg·h/mL; clearance [28]: 3.46 L/h/kg; CLH [29]: 28.4 mL/min/g; Activity (Acinetobacter baumannii [30]): Dde; Vd [31]: 35.7 L/kg; half-life [32]: 5.9 h; AUC(0-inf) [33]: 1.1 µg·h/mL; Fh at 1 h, 0.1 µM [34]: 15%; half-life [35]: 8.5 h; half-life at 0.1 µM [36]: 8.3 min; CLH [37]: 252 mL/min/g; MRT [38]: 3.1 h
